# ChEMBL document CHEMBL1151733, “Pirinixic acid derivatives as novel dual inhibitors of microsomal prostaglandin E2 synthase-1 and 5-lipoxygenase” (J Med Chem, 2008)
# Calls of active or inactive are those of the source. The rule behind the calls is not given here.
# Key:
# [1] = molecular target: T1, Prostaglandin E synthase (Homo sapiens) (UniProt O14684); experiment: Inhibition of mPGES1 in human A549 cells assessed as inhibition of IL-1-beta-induced PGE2 formation at 5 uM by cell-intact assay; type: cell-based
# T1 sequence (whole entry): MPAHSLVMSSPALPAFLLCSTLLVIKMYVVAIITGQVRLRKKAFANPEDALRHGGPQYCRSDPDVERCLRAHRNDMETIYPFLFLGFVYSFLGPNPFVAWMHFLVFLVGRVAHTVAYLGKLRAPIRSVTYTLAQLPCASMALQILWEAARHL
# In short: (§1)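 A549 cells stimulated with IL-1β for 72 h; 2 × 10⁶ cells in 0.5 mL PBS with 1 mM CaCl₂, preincubated with compound 10 min at 37 °C. Stimulated with 2.5 µM A23187, 1 µM AA and [³H]AA (18.4 kBq) for 15 min at 37 °C. Supernatant acidified; [³H]PGE₂ separated by SPE/RP-HPLC and counted by scintillation. Vehicle 0.1% DMSO; mean ± SE, n = 3.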
# [2] = molecular target: T1, Prostaglandin E synthase (Homo sapiens); experiment: Inhibition of mPGES1 in human A549 cells assessed as inhibition of IL-1-beta-induced PGE2 formation at 10 uM by cell-intact assay; type: cell-based; in short: as §1
# [3] = molecular target: T2, Prostaglandin G/H synthase 1 (Ovis aries) (UniProt P05979); experiment: Inhibition of ovine COX1 assessed as remaining activity at 10 uM relative to control
# T2 sequence (whole entry): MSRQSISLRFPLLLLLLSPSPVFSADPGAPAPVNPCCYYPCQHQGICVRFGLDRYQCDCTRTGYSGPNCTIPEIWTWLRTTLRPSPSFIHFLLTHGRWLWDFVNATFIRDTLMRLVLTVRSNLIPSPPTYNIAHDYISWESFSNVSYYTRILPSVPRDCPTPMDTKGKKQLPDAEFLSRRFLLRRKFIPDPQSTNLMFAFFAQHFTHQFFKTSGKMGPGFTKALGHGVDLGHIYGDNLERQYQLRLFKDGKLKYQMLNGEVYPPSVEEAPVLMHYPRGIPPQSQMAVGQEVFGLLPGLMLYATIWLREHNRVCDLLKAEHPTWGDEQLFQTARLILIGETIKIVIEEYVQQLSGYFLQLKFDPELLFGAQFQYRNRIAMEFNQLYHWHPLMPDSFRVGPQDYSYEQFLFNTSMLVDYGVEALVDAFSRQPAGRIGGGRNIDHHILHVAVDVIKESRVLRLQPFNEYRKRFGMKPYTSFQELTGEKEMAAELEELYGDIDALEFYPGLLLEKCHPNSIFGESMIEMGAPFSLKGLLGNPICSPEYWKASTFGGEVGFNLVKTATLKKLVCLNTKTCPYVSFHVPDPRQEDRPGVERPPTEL
# In short: (§2)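 Ovine COX-1 (50 units) or human recombinant COX-2 (20 units) in 100 mM Tris pH 8 with 5 mM glutathione, 5 µM hemoglobin and 100 µM EDTA. Compound preincubation 5 min at 4 °C, then prewarming 60 s at 37 °C. AA added at 5 µM for COX-1 or 2 µM for COX-2, reacted 5 min at 37 °C. 12-HHT extracted and quantified by HPLC. Mean ± SE, n = 3.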
# [4] = molecular target: T3, Prostaglandin G/H synthase 2 (Homo sapiens, UniProt P35354); experiment: Inhibition of human recombinant COX2; in short: as §2
# T3 sequence (P35354 whole entry): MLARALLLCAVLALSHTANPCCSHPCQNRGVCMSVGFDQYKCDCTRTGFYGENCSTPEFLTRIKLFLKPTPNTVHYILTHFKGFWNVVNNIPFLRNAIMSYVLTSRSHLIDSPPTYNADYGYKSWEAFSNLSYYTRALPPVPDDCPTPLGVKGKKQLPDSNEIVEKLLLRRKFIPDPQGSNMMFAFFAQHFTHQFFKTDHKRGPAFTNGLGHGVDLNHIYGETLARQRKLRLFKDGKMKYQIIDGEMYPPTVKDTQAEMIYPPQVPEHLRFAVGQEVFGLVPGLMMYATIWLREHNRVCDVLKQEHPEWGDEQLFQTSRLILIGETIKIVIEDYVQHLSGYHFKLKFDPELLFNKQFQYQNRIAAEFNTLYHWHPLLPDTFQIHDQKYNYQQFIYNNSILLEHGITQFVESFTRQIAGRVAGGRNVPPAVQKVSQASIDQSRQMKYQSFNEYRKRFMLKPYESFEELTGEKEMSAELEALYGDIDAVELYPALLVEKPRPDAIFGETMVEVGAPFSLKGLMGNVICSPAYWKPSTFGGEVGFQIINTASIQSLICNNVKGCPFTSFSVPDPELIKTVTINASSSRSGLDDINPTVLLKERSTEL
# [5] = molecular target: T4, Polyunsaturated fatty acid 5-lipoxygenase (Homo sapiens, UniProt P09917); experiment: Inhibition of 5-LO in PMNL cells; type: cell-based
# T4 sequence (P09917 whole entry): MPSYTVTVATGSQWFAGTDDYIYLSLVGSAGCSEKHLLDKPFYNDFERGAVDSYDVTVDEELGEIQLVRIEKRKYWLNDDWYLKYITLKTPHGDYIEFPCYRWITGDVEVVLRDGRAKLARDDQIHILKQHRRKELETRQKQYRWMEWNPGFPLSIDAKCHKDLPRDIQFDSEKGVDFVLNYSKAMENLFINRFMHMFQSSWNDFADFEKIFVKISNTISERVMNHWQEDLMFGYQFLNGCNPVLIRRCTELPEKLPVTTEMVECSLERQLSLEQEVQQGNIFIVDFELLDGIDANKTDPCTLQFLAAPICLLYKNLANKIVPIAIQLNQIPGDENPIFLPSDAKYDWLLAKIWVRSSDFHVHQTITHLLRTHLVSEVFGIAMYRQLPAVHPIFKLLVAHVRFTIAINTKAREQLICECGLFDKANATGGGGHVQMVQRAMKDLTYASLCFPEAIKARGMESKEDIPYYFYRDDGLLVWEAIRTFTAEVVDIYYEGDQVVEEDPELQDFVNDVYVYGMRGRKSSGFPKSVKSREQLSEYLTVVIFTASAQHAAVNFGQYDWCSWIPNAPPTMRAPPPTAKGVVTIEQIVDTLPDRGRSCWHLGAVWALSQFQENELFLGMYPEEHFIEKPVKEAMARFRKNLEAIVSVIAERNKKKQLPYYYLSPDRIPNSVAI
# In short: (§3)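 Freshly isolated human PMNL from leukocyte concentrates of healthy donors, 5 × 10⁶ cells/mL in PBS pH 7.4 with 1 mg/mL glucose and 1 mM CaCl₂. Preincubated with compound 15 min at RT, then stimulated with 2.5 µM A23187 plus 20 µM AA for 10 min at 37 °C. Stopped with methanol; LTB₄, its all-trans isomers and 5-H(P)ETE quantified by HPLC with PGB₁ internal standard.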
# [6] = molecular target: T1, Prostaglandin E synthase (Homo sapiens); experiment: Inhibition of PGES1 in human A549 cell microsome assessed as PGE2 formation at 10 uM by cell-free assay relative to control; design: scale not given: the % may be the effect or the level left
# In short: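 Microsomes from A549 cells grown with IL-1β (1 ng/mL, 72 h), diluted in 0.1 M potassium phosphate pH 7.4 with 2.5 mM glutathione. Compound or DMSO added 15 min before PGH₂ (20 µM final). Reaction ran 1 min at 4 °C and was stopped with FeCl₂/citric acid. PGE₂ isolated by C18 SPE, then RP-HPLC with UV at 195 nm against 11β-PGE₂ internal standard.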
# [7] = molecular target: T5, Polyunsaturated fatty acid 5-lipoxygenase (Homo sapiens) (UniProt P09917); experiment: Inhibition of 5-LO in human PMNL cells at 10 uM relative to control; type: cell-based; in short: as §3
# T5 sequence (whole entry): T4 sequence (P09917 whole entry)
# [8] = molecular target: T6, Prostaglandin G/H synthase 1 (Ovis aries, UniProt P05979); experiment: Inhibition of ovine COX1; in short: as §2
# T6 sequence (P05979 whole entry): T2 sequence (whole entry)
# [9] = molecular target: T1, Prostaglandin E synthase (Homo sapiens); details: A549, 33 uM
compound,measurement,setting,value
Cc1ccc(-c2cc(C(F)(F)F)nn2-c2ccc(S(N)(=O)=O)cc2)cc1,Activity,[1],Active
COc1ccc2c(c1)c(CC(=O)O)c(C)n2C(=O)c1ccc(Cl)cc1,Activity,[2],Active
same,Activity,[3],19%
CC(C)c1ccc2c(c1)c(SC(C)(C)C)c(CC(C)(C)C(=O)O)n2Cc1ccc(Cl)cc1,IC50,[4],> 10 µM
same,IC50,[5],0.09 µM
same,Activity,[6],26%
same,Activity,[7],inactive
same,IC50,[8],> 10 µM
same,inhibition,[9],63%
